CaV13 FRET inh – Disruptors of the CACNA1D IQ motif to Ca2+-dependent inactivation inhibitor domain association, primary screening, Förster resonance energy transfer in intact living …; 0.098% of 340,000 active; HEK cells, CFP/YFP FRET ICDI-IQ, plate reader, 10 min; percent FRET-ratio fall versus neutral wells; inhibition, % at 12.3 µM;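 active = mean replicate inhibition of at least 30% and at least 1% of replicates passing that level; inconclusive = only one of the two criteria is met; inactive = neither criterion is met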;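 also: 0% = median of the neutral control wells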
RAD52 anneal inh – inhibitors of human RAD52 DNA annealing. recombinant RAD52 DNA annealing, FRET fluorescence. 0.46% of 360,000 active. AID 651710. inhibition, % at 18.7 µM;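 active = every replicate showing at least 50% inhibition; inconclusive = mean inhibition at least 50% but not in every replicate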
Target sequence (P43351 whole entry, looked up): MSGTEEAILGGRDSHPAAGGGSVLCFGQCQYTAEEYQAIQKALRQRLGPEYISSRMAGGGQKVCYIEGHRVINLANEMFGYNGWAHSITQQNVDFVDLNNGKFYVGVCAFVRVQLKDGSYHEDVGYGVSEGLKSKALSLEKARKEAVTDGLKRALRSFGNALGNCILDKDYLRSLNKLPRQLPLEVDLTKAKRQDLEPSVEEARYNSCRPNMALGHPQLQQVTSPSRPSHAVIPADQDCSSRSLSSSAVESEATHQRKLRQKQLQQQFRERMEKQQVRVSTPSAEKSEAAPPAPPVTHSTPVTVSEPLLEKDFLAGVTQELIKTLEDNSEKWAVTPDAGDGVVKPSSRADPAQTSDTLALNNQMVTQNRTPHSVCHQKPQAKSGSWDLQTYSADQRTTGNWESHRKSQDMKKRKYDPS
Glyco luc inh – blocks N-linked glycosylation in D54 reporter cells; D54 ERlucT glycosylation luciferase reporter, 24 h; percent of 100 nM tunicamycin response; reporter increase, % at 12.5 µM; 0.23% of 360,000 active; AID 588692;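 active = mean luciferase reporter signal, scaled so untreated is 0 and the glycosylation-blocking control 100, at or above a set limit in every replicate; inconclusive = mean reaches the limit but not every replicate does; inactive = mean below the limit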;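 also: luciferase carries N-glycosylation sites so blocking glycosylation raises the light; 0% = median of neutral control wells and 100% = median of 100 nM tunicamycin wells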
RAD54 inh – RAD54 (human) branch migration inhibition; Q92698; RAD54 Holliday junction branch migration, FAM/BHQ fluorescence; inhibition, % at 10.4 µM; 0.14% of 360,000 active; AID 602329;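 active = mean normalized replicate activity at least 40 and at least half of replicates scoring 40 or more; inconclusive = only one of the two criteria met; inactive = mean below 40 and under half of replicates reaching 40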;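 also: 0% = median of neutral control wells and 100% = median of positive control wells; inhibitors cause a drop in the FAM fluorescence signal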
FN deposit inh – fibronectin deposition inhibition. AH1F fibroblasts, Alexa488-fibronectin deposition fluorescence, overnight. 0.086% of 350,000 active. inhibition, % at 12.6 µM;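 active = mean inhibition across replicates of 30% or more, regardless of how many single replicates reach that level; inconclusive = mean under 30% yet at least half of replicates reach 30%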;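 also: positive control wells lacked labelled fibronectin entirely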
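Test system: AH1F fibroblast monolayer depositing Alexa488-labelled fibronectin into matrix. Input: 10000 cells per well. Technique: fluorescence, ex 485 nm, em 525 nm. Buffer or medium: DMEM plus 2% serum, read in PBS. Timing: 1 h cell adhesion before compound, then overnight fibronectin incubation. Compound: single dose, pinned. Read-out basis: inhibition from reduced deposited-fibronectin fluorescence.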
RAD52 DNA ctr – DNA binding artifact in RAD52 counter-screen; shares compounds with RAD52 anneal inh; Salmon sperm DNA/acridine orange FP displacement; AC50, µM; 8% of 1,000 active;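 active = fitted half-maximal concentration for signal loss at or below twice the highest dose tested, in every separate run, actives reach about 64 µM in these data; inconclusive = runs disagree, or flat partial signal loss, or poor fit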
Numbers without * were called inactive; i = inactive; ? = inconclusive; nt = not tested or not shown; ! = not confirmed by another sample. Hits are enriched below; roughly 0.7% of the tested compounds scored in any of these assays.

SMILES	CaV13 FRET inh	RAD52 anneal inh	Glyco luc inh	RAD54 inh	FN deposit inh	RAD52 DNA ctr
COc1ccc(CN(C)C[C@H]2Oc3ccc(NC(=O)Nc4ccc(OC)cc4)cc3C(=O)N([C@H](C)CO)C[C@H]2C)cc1	nt	-9	nt	0	nt	nt
O=C(C[C@@H]1CC[C@H]2[C@@H](COC[C@H](O)CN2C(=O)Nc2cc(Cl)cc(Cl)c2)O1)NCC1CCCCC1	nt	0	nt	-3	-10	nt
Cc1cc(OCCCN2CCC(C(O)(c3ccccc3)c3ccccc3)CC2)ccc1Br	-5	55*	nt	nt	0	i
CCCN(CCC)CCCNC(=S)Nc1ccc2nc(N3CCN(CC)CC3)cc(C)c2c1	-6	97*	-2	nt	-2	i
CCCC#Cc1ccc2c(c1)O[C@@H](CN(C)C(C)=O)[C@H](C)CN([C@H](C)CO)S2(=O)=O	nt	3	nt	-9	8	nt
CN1CCN(CCCN2c3ccccc3Sc3ccc(Cl)cc32)CC1	-6	79*	1	13	-6	i
COc1cc(CN2C[C@@H]3N[C@H](C2)C3c2ccc(-c3ccncc3)cc2)cc(OC)c1 (stereo partly drawn)	nt	11	nt	nt	14	nt
C[C@H]1CN([C@@H](C)CO)C(=O)c2cc(NS(C)(=O)=O)ccc2O[C@@H]1CN(C)S(C)(=O)=O	nt	2	nt	-1	nt	nt
CN1CCN(CCCNC(=O)c2ccc(/C=C3\Sc4ccccc4N(Cc4ccc(F)cc4)C3=O)cc2)CC1	-14	92*	-8	7	5	i
CCCC#Cc1ccc2c(c1)O[C@@H](CN(C)C(=O)CC1CC1)[C@H](C)CN([C@H](C)CO)S2(=O)=O	nt	10	nt	1	nt	nt
CC(=O)NC(c1ccccc1)c1nc(-c2cccc(F)c2)cs1 (stereo not drawn)	-4	-33	0	-11	11	nt
CN(C)CCCNc1oc(/C=C/c2cccs2)nc1S(=O)(=O)c1ccccc1	-5	52*	-5	5	-2	i
COC(=O)C[C@@H]1CC[C@H](NS(=O)(=O)c2ccc(OC)cc2)[C@@H](CO)O1	nt	16	nt	-6	-2	nt
COc1ccc(Cl)c2sc(N(CCN(C)C)C(=O)c3ccc4c(c3)OCCO4)nc12	-2	91*	-2	nt	12	i
CCN(CC)CCCNc1nc2ccccc2c2nc(-c3ccncc3)nn12	-9	-80	119*	109*	-1	46µM*
C[C@H](CO)N1C[C@H](C)[C@H](CN(C)Cc2ccccc2O)OCc2cn(nn2)CCCC1=O	nt	15	nt	-8	-4	nt
CCOC(=O)c1cc(NC(=O)N(C(C)C)C2CCCCC2)c(C)nc1C	-21	96*	1	-10	0	i
CN(C1CCCCC1)S(=O)(=O)c1ccc(C(=O)Nc2sc3c(c2C(N)=O)CC(C)(C)NC3(C)C)cc1	-3	78*	-3	4	-5	i
CN1c2ccc(-c3ccc(C#N)cc3)cc2[C@@H]2[C@@H](CCN2C(=O)Nc2cccc(F)c2)[C@@H]1CO	nt	-8	nt	3	13	nt
O=C(NCC[C@H]1CC[C@H](NC(=O)c2cccnc2)[C@@H](CO)O1)Nc1ccc(C(F)(F)F)cc1	nt	20	nt	-2	-29	nt
CCCN(CCC)CC(O)Cn1c2ccccc2c2ccccc21 (stereo not drawn)	-20	3	-4	nt	-5	nt
Cc1cc(C)c2nc(N(CCCN(C)C)C(=O)c3ccc(S(=O)(=O)N4CCCCCC4)cc3)sc2c1	-5	61*	-5	6	3	i
COc1ccc(-c2ccc3n(c2=O)C[C@@H]2N[C@H]3[C@H](C(=O)N3CCCCC3)[C@H]2CO)cc1	nt	-9	nt	nt	nt	nt
NC(=NCCCCCCN=C(N)/N=C(\N)Nc1ccc(Cl)cc1)/N=C(\N)Nc1ccc(Cl)cc1	-5	95*	-10	59*!	0	i
CN(C)CCNC(=O)c1csc(Nc2cccc3ccccc23)n1	-3	51*	-5	12	-3	i
COc1cc2c(cc1OC)CN(c1nc(CN3CCCC3)nc3sc(C)c(C)c13)CC2	9	65*	-3	nt	-14	i
O=C(Nc1ccccc1)[C@@H]1[C@@H](CO)[C@@H]2Cn3c(cccc3=O)[C@@H]2N1Cc1ccccc1Cl	nt	-9	nt	9	nt	nt
CN1CCc2c(sc(N)c2C(=O)O)C1	-4	74*	1	nt	4	i
